From ChEMBL document CHEMBL4350958, “Rational Design of Short Peptide Variants by Using Kunitzin-RE, an Amphibian-Derived Bioactivity Peptide, for Acquired Potent Broad-Spectrum Antimicrobial and Improved Therapeutic Potential of Commensalism Coinfection of Pathogens” (J Med Chem, 2019)

Columns and labels:
Staphylococcus aureus [1] = test: Antibacterial activity against Staphylococcus aureus ATCC 29213 measured after 18 to 24 hrs in presence of NH4Cl; assay type: functional
In short: (§1)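 MIC broth microdilution (MHB, 0.2% BSA peptide diluent, A492, 95% inhibition) run in the presence of physiological salts at final concentrations of 6 μM NH4Cl or 8 μM ZnCl2. Three independent assays, each with three technical replicates.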

Candida parapsilosis = test: Antifungal activity against Candida parapsilosis cgmcc2.3989 measured after 48 hrs by broth microdilution method; assay type: functional
In short: (§2)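 Modified CLSI M27-A2 microdilution. Yeast colonies were diluted in MOPS-buffered RPMI 1640 to a final (0.5–1) × 10^3 CFU mL−1 and mixed with an equal volume of peptide serially diluted in 0.2% BSA. After 48 h at 28 °C, MIC was read at A492 as the lowest concentration inhibiting 95% of growth. At least three independent experiments, each with three technical replicates.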

Candida tropicalis [2] = test: Fungicidal activity against Candida tropicalis cgmcc2.1975 incubated for 48 hrs followed by replating on YM agar plate and measured after 48 hrs; assay type: functional
In short: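 Yeast diluted in MOPS-buffered RPMI 1640 to (0.5–1) × 10^3 CFU/mL (CLSI M27-A2, modified) and mixed 1:1 with peptide serially diluted in 0.2% BSA. After 48 h at 28 °C, 50 μL per well was plated on YM agar and incubated 48 h at 28 °C. MFC taken as the lowest concentration killing ≥99.9% of cells. Three or more independent experiments, triplicate wells.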

Staphylococcus aureus [3] = test: Antibacterial activity against Staphylococcus aureus ATCC 29213 measured after 18 to 24 hrs in presence of ZnCl2; assay type: functional; in short: as §1
Pseudomonas aeruginosa = test: Antibacterial activity against Pseudomonas aeruginosa ATCC 27853 measured after 24 hrs; assay type: functional
In short: (§3)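 Broth microdilution adapted from NCCLS. Mid-log bacteria were diluted in MHB to a final (0.5–1) × 10^5 CFU mL−1. Peptides were serially diluted in 0.2% BSA and mixed with an equal volume of cells. After 24 h at 37 °C, MIC was read at A492 as the lowest concentration inhibiting 95% of growth. At least three independent experiments, each with three technical replicates.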

Escherichia coli [4] = test: Bactericidal activity against Escherichia coli 078 incubated for 24 hrs followed by replating on agar plate and measured after overnight incubation; assay type: functional; conditions: for MBC: Escherichia coli, 078, 24 h, read-out: MBC>99.9
In short: (§4)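 After the 24 h, 37 °C MHB microdilution (0.5–1 × 10^5 CFU mL−1 inoculum, peptides diluted in 0.2% BSA), 50 μL from each well was plated on agar and incubated overnight. MBC was taken as the lowest concentration killing >99.9% of cells. Three or more independent experiments, each with triplicate technical replicates.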

Erythrocyte = test: Hemolytic activity in human RBC measured after 1 hr; assay type: ADME, cell-based
In short: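 Fresh healthy-donor human erythrocytes at ~1% (v/v) in PBS pH 7.4, mixed 1:1 with peptide (1–128 µM), 1 h at 37 °C. After centrifugation at 1000×g, supernatant hemoglobin read at 576 nm. Untreated cells set 0% and 0.1% Triton X-100 set 100%. MHC defined as the concentration giving >10% hemolysis. Three or more independent experiments, triplicates.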

Escherichia coli [5] = test: Bactericidal activity against Escherichia coli ATCC 25922 incubated for 24 hrs followed by replating on agar plate and measured after overnight incubation; assay type: functional; conditions: for MBC: ATCC 25922, 24 h, read-out: MBC>99.9; in short: as §4
Candida albicans [6] = test: Antifungal activity against Candida albicans cgmcc2.2086 measured after 48 hrs in presence of MgCl by broth microdilution method; assay type: functional
Staphylococcus aureus [7] = test: Bactericidal activity against methicillin-resistant Staphylococcus aureus ATCC 43300 incubated for 24 hrs followed by replating on agar plate and measured after overnight incubation; assay type: functional; conditions: for MBC: ATCC 43300, 24 h, read-out: MBC>99.9
In short: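 After the 24 h, 37 °C MHB microdilution MIC assay, 50 μL from each well was plated on agar and incubated overnight. MBC taken as lowest peptide concentration killing >99.9% of cells. At least three independent experiments, each with three technical replicates.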

Salmonella typhimurium [8] = test: Antibacterial activity against Salmonella typhimurium ATCC 14028 measured after 24 hrs; assay type: functional, Salmonella enterica subsp. enterica serovar Typhimurium; in short: as §3
[9] = Therapeutic index, ratio of MHC10 for hemolytic activity in human RBC to MIC95 against Staphylococcus aureus ATCC 25923; assay type: toxicity; conditions: human red blood cells (erythrocytes), read-out: TI
In short: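 Therapeutic index = MHC divided by MIC. MHC is the lowest concentration giving >10% lysis of human RBC (1 h, 37 °C, 1-128 µM, A576). MIC is 95% growth inhibition by broth microdilution: bacteria in MHB 24 h at 37 °C; Candida in MOPS-buffered RPMI 1640 at (0.5–1) × 10^3 CFU mL−1, 48 h at 28 °C.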

Escherichia coli [10] = test: Antibacterial activity against Escherichia coli ATCC 25922 measured after 18 to 24 hrs in presence of ZnCl2; assay type: functional
Candida albicans [11] = test: Antifungal activity against Candida albicans cgmcc2.2086 measured after 48 hrs by broth microdilution method; assay type: functional; in short: as §2
Escherichia coli [12] = test: Antibacterial activity against Escherichia coli ATCC 25922 measured after 18 to 24 hrs in presence of FeCl3; assay type: functional
Salmonella typhimurium [13] = test: Antibacterial activity against Salmonella typhimurium C7731 measured after 24 hrs; assay type: functional, Salmonella enterica subsp. enterica serovar Typhimurium; in short: as §3
Escherichia coli [14] = test: Antibacterial activity against Escherichia coli ATCC 25922 measured after 18 to 24 hrs in presence of NaCl; assay type: functional
[15] = Bactericidal activity against Salmonella pullorum ATCC 7913 incubated for 24 hrs followed by replating on agar plate and measured after overnight incubation; assay type: functional, Salmonella enterica subsp. enterica serovar Pullorum; conditions: Salmonella enterica, ATCC 7913, 24 h; read-out: MBC>99.9
In short: (§5)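 Mid-log bacteria diluted in MHB to (0.5–1) × 10^5 CFU/mL and mixed 1:1 with peptide serially diluted in 0.2% BSA. After 24 h at 37 °C, 50 μL of each mixture was plated on agar and incubated overnight. MBC taken as the lowest concentration killing >99.9% of cells. At least three independent experiments, each with three technical replicates.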

Salmonella typhimurium [16] = test: Bactericidal activity against Salmonella typhimurium C7731 incubated for 24 hrs followed by replating on agar plate and measured after overnight incubation; assay type: functional, Salmonella enterica subsp. enterica serovar Typhimurium; conditions: for MBC: Salmonella enterica, C7731, 24 h, read-out: MBC>99.9; for MBC>99.9: Salmonella enterica subsp. enterica serovar Typhimurium; in short: as §5
Salmonella typhimurium [17] = test: Bactericidal activity against Salmonella typhimurium ATCC 14028 incubated for 24 hrs followed by replating on agar plate and measured after overnight incubation; assay type: functional, Salmonella enterica subsp. enterica serovar Typhimurium; conditions: for MBC: Salmonella enterica, ATCC 14028, 24 h, read-out: MBC>99.9; for MBC>99.9: Salmonella enterica subsp. enterica serovar Typhimurium; in short: as §5
Candida tropicalis [18] = test: Antifungal activity against Candida tropicalis cgmcc2.1975 measured after 48 hrs by broth microdilution method; assay type: functional; in short: as §2
Staphylococcus aureus [19] = test: Antibacterial activity against Staphylococcus aureus ATCC 29213 measured after 18 to 24 hrs in presence of KCl; assay type: functional
Escherichia coli [20] = test: Antibacterial activity against Escherichia coli ATCC 25922 measured after 24 hrs; assay type: functional; in short: as §3
[21] = Lodderomyces parapsilosis, cgmcc2.3989, 48 h
[22] = Salmonella enterica, ATCC 14028, 24 h
[23] = Salmonella enterica, C7731, 24 h
[24] = Salmonella enterica subsp. enterica serovar Typhimurium

Substance | MIC95 (Staphylococcus aureus [1]) [µM] | MIC95 (Candida parapsilosis; [21]) [µM] | MFC<=99.9 (Candida tropicalis [2]) [µM] | MIC95 (Staphylococcus aureus [3]) [µM] | MIC95 (Pseudomonas aeruginosa; ATCC 27853, 24 h) [µM] | MBC (Escherichia coli [4]) [µM] | MHC10 (Erythrocyte) [µM] | MBC (Escherichia coli [5]) [µM] | MIC95 (Candida albicans [6]; cgmcc2.2086, 48 h) [µM] | MBC (Staphylococcus aureus [7]) [µM] | MIC95 (Salmonella typhimurium [8]; [22]) [µM] | selectivity ratio [9] | MIC95 (Escherichia coli [10]) [µM] | MIC95 (Candida albicans [11]; cgmcc2.2086, 48 h) [µM] | MIC95 (Escherichia coli [12]) [µM] | MIC95 (Salmonella typhimurium [13]; [23]) [µM] | MIC95 (Escherichia coli [14]) [µM] | MIC95 (Candida tropicalis [18]; cgmcc2.1975, 48 h) [µM] | MIC95 (Staphylococcus aureus [19]) [µM] | MIC95 (Escherichia coli [20]; ATCC 25922, 24 h) [µM] | also measured
H-AARIILRYRFR-NH2 | 4 | 64 | 32 | 2 | 16 | 4 | > 128 | 16 | 64 | 8 | 8 | 64 | 8 | 32 | 16 | 4 | > 128 | 16 | 8 | 8 | MBC [15]: 8 µM; MBC (Salmonella typhimurium [16]): 8 µM; MBC (Salmonella typhimurium [17]): 16 µM
H-AARIILRLRFR-NH2 | 2 | 4 | 4 | 2 | 8 | 8 | > 128 | 8 | 8 | 4 | 4 | 128 | 4 | 8 | 8 | 4 | 64 | 4 | 2 | 4 | MBC [15]: 8 µM; MBC (Salmonella typhimurium [16]): 8 µM; MBC (Salmonella typhimurium [17]): 8 µM
H-AARIILRDRFR-NH2 | > 128 | > 128 |  | > 128 | > 128 |  | > 128 |  | > 128 |  | > 128 | 2 | > 128 | > 128 | > 128 | > 128 | > 128 | > 128 | > 128 | ≥ 128 | 
POLYMYXIN B | 32 |  |  | 32 |  |  |  |  |  |  |  |  | 2 |  | 2 |  | 4 |  | 32 |  | MIC95 (Candida parapsilosis): 8 µM; MIC95 (Pseudomonas aeruginosa): 2 µM; MBC>99.9 (Escherichia coli [4]): 1 µM; MBC>99.9 (Escherichia coli [5]): 4 µM; MIC95 (Candida albicans [6]): 32 µM; MBC>99.9 (Staphylococcus aureus [7]): 128 µM; MIC95 (Salmonella typhimurium [8]; [24]): 2 µM; MIC95 (Candida albicans [11]): 32 µM; MIC95 (Salmonella typhimurium [13]; [24]): 2 µM; MBC>99.9 (Salmonella typhimurium [16]): 4 µM; MBC>99.9 (Salmonella typhimurium [17]): 2 µM; MIC95 (Candida tropicalis [18]): > 128 µM; MIC95 (Escherichia coli [20]): 2 µM
GENTAMICIN | 1 |  |  | 1 |  |  |  |  |  |  |  |  | 1 |  | 1 |  | 4 |  | 1 |  | MIC95 (Candida parapsilosis): > 128 µM; MIC95 (Pseudomonas aeruginosa): 1 µM; MBC>99.9 (Escherichia coli [4]): 0.5 µM; MBC>99.9 (Escherichia coli [5]): 1 µM; MIC95 (Candida albicans [6]): > 128 µM; MBC>99.9 (Staphylococcus aureus [7]): 16 µM; MIC95 (Salmonella typhimurium [8]; [24]): 2 µM; MIC95 (Candida albicans [11]): > 128 µM; MIC95 (Salmonella typhimurium [13]; [24]): 1 µM; MBC>99.9 (Salmonella typhimurium [16]): 2 µM; MBC>99.9 (Salmonella typhimurium [17]): 4 µM; MIC95 (Candida tropicalis [18]): > 128 µM; MIC95 (Escherichia coli [20]): 1 µM
